Results pooled from the literature.
Protocols differ between the studies behind these lines.
CDK2 with cyclin A: Cyclin-dependent kinase 2, with cyclin A (CDK2, Homo sapiens, UniProt P24941)
CDK2: Cyclin-dependent kinase 2 (CDK2, Homo sapiens, UniProt P24941)
CDK2 with cyclin E: Cyclin-dependent kinase 2, with cyclin E (CDK2, Homo sapiens, UniProt P24941)

Compound | target | effect on | mode | technique | tested at | quantity | value
COc1cc(/C=C/C(=O)CC(=O)/C=C/c2ccc(O)c(OC)c2)ccc1O | CDK2 with cyclin A | enzyme activity | inhibitor | – | 1 µM | activity vs control | 107%
Cn1cc(Cl)c2c(Oc3c(F)cc(Nc4cc(Cl)nc(N)n4)cc3F)ccnc21 | CDK2 | cell-free assay | – | competition with immobilised ligand | 0.1 µM | remaining binding | 100%
O=C1Nc2ccc(Cl)cc2C1=Cc1cc(Cl)c(O)c(Cl)c1 | CDK2 with cyclin E | cell-free assay | – | – | 0.5 µM | remaining signal | 90%
Cn1c2c(Cl)c(Cl)ccc2c2cc[nH]c(=O)c21 | CDK2 | thermal stability | – | DSF | 10 µM | ΔTm | 0.6 °C
O=C(Nc1cnn(-c2csc(C(=O)NC3COC3)c2)c1)Nc1ccccc1Cl | CDK2 with cyclin E | enzyme activity | inhibitor | – | 5 µM | remaining activity | 99%
Cn1c2c(c3ccc(Cl)c(Cl)c31)C(C#N)C1(CCNCC1)NC2=O (racemic) | CDK2 | thermal stability | – | DSF | 10 µM | ΔTm | 0.1 °C
N#Cc1c(NC(=O)c2cccc3ccccc23)sc2c1CCCC2 | CDK2 with cyclin A | cell-free assay | – | – | 0.5 µM | remaining signal | 100%
Cc1cc(NC(=O)c2cccc3cc(-c4cccc5[nH]nc(N)c45)ccc23)ccc1F | CDK2 with cyclin A | enzyme activity | inhibitor | – | 0.1 µM | activity vs control | 100%
Cn1c2c(c3ccc(Cl)c(Cl)c31)C(C#N)C(C)(C)NC2=O (centres unmarked) | CDK2 | thermal stability | – | DSF | 10 µM | ΔTm | 0.5 °C
CC(C)CC(=O)N1CCc2nc(-c3ccc(Br)cc3)nc(N(C)Cc3ccccc3)c2C1 | CDK2 | cell-free assay | – | competition with immobilised ligand | 0.1 µM | remaining binding | 80%
Cc1ccc(NC(=O)c2ccc(C)c(C(F)(F)F)c2)cc1C#Cc1nn(C2CCC(O)CC2)c2ncnc(N)c12 (centres unmarked) | CDK2 with cyclin A | cell-free assay | – | – | 10 µM | remaining signal | 100%
CS(=O)(=O)CCNCc1ccc(-c2ccc3ncnc(Nc4ccc(OCc5cccc(F)c5)c(Cl)c4)c3c2)o1 | CDK2 with cyclin E | cell-free assay | – | – | 0.5 µM | remaining signal | 98.8%
CN(C(=O)c1ccccc1)c1cc(N(C)c2ccc3c(c2)CCc2ccc(C(=O)NCCN4CCOCC4)cc2C3=O)ccc1F | CDK2 | cell-free assay | – | competition with immobilised ligand | 1 µM | remaining binding | 96%
CC(C)c1ccc(NC(=O)c2cccs2)c(-c2nc3ccccc3[nH]c2=O)c1 | CDK2 with cyclin E | enzyme activity | inhibitor | – | 1 µM | activity vs control | 98%
CN(c1ccnc(CNc2nc(Nc3ccc4c(c3)CC(=O)N4)ncc2C(F)(F)F)n1)S(C)(=O)=O | CDK2 | cell-free assay | – | competition with immobilised ligand | 1 µM | remaining binding | 89%
N#CC1c2c([nH]c3c(Cl)c(Cl)ccc23)C(=O)NC12CCCCC2 (racemic) | CDK2 | thermal stability | – | DSF | 10 µM | ΔTm | -0.6 °C

Compound | target | effect on | mode | technique | tested at | quantity | value
Cc1sc(C(=O)NC2COC2)cc1-n1cc(NC(=O)Nc2c(F)cccc2Cl)cn1 | CDK2 with cyclin E | enzyme activity | inhibitor | – | 10 µM | remaining activity | 106%
Cc1ccc(C(=O)NCc2ccsc2)cc1C#Cc1cn(C(C)C)c2ncnc(N)c12 | CDK2 with cyclin E | enzyme activity | inhibitor | – | 1 µM | activity vs control | 108%
CCN1CCC2(CC1)NC(=O)c1c(c3ccc(Cl)c(Cl)c3n1C)C2C#N (racemic) | CDK2 | thermal stability | – | DSF | 10 µM | ΔTm | 0 °C
CC(C)[C@H](CO)Nc1nc(Nc2cccc(Cl)c2)c2ncn(C(C)C)c2n1 | CDK2 with cyclin A | cell-free assay | – | – | 0.5 µM | remaining signal | 6.91%
O=C(Nc1cccnn1)N1CC(C/C=C/c2cncc(Oc3ccc(C(F)(F)F)cn3)n2)C1 | CDK2 | cell-free assay | – | competition with immobilised ligand | 1 µM | remaining binding | 100%
N#CCCc1ccc2c(c1)-c1[nH]c3ccc([N+](=O)[O-])cc3c1CC(=O)N2 | CDK2 with cyclin A | cell-free assay | – | – | 0.5 µM | remaining signal | 2.93%
Cn1c2c(Cl)c(Cl)ccc2c2cn[nH]c(=O)c21 | CDK2 | thermal stability | – | DSF | 10 µM | ΔTm | 0.6 °C
NS(=O)(=O)c1cc(NC(=O)Cc2ccccc2)ccc1Oc1cccc(Cl)c1 | CDK2 | cell-free assay | – | competition with immobilised ligand | 1 µM | remaining binding | 100%
O=C(Nc1cnn(-c2csc(C(=O)NC3COC3)c2)c1)Nc1c(F)cccc1Cl | CDK2 with cyclin A | enzyme activity | inhibitor | – | 5 µM | remaining activity | 93.8%
O=C1NC(=O)c2cc(Nc3ccc(F)cc3)c(Nc3ccc(F)cc3)cc21 | CDK2 with cyclin E | cell-free assay | – | – | 0.5 µM | remaining signal | 94.3%
FC(F)(F)Oc1cccc(-c2cnc3ccc(-c4ccncc4)nn23)c1 | CDK2 with cyclin A | enzyme activity | inhibitor | radiometric | 1 µM | activity vs control | 26%
COc1cc(OC)c(C=C2C(O)=Nc3ccccc32)c(OC)c1 | CDK2 with cyclin A | cell-free assay | – | – | 0.5 µM | remaining signal | 96.3%
CCS(=O)(=O)c1cc2cc(C[C@@](O)(CC(C)(C)c3ccc(F)cc3C(N)=O)C(F)(F)F)[nH]c2cn1 | CDK2 | cell-free assay | – | competition with immobilised ligand | 1 µM | remaining binding | 96%
CN(C)C1CCN(CC#Cc2nn(C3CCCC3)c3nc(NCc4ccccc4)ncc23)C1 (centres unmarked) | CDK2 with cyclin A | enzyme activity | inhibitor | FRET | 1 µM | inhibition | 9%
O=C(N[C@H]1CCCCC/C=C\C2C[C@@]2(C(=O)O)NC(=O)[C@@H]2C[C@@H](Oc3ccncc3)CN2C1=O)OC1CCCC1 (some centres unmarked) | CDK2 | binding | – | competition with immobilised ligand | 1 µM | remaining binding | 87%
COc1cc2c(cc1OC)-c1[nH]nc(Nc3cccc(F)c3)c1C2 | CDK2 with cyclin A | cell-free assay | – | – | 0.5 µM | remaining signal | 87.5%
